Like-named read-outs stand apart in the source and are kept apart here.
What was measured:
αIIbβ3 = details: patients with acute coronary syndrome ref Cox et al., 2000; cited from earlier work
αIIbβ3 headpiece [1] = biological target: T1, αIIbβ3 headpiece (Homo sapiens, UniProt P05106+P08514); assay: Size-exclusion chromatography; assay type: biochemical; details: 10 μM drug
Method in brief: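 Superdex 200 column equilibrated with 10 µM test compound in HEPES-buffered saline containing either 1 mM Mg2+/1 mM Ca2+ or 2 mM Mn2+/0.2 mM Ca2+. αIIbβ3 headpiece (30 µg) pre-incubated 30 min at RT with 60 µM compound in matching buffer, then chromatographed. Hydrodynamic radius taken from elution. Two runs, or one, per compound; controls ≥3.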

αIIbβ3 headpiece [2] = biological target: T1, αIIbβ3 headpiece
Method in brief: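 Closed αIIbβ3 headpiece–10E5 Fab crystals stabilised in 15% PEG 8000, 0.2 M ammonium sulfate, 0.1 M Tris-HCl pH 8.9, with glycerol raised in 5% steps to 15%. Compound (0.1-1 mM) added in the final 20% glycerol cryo step, with 1 mM MgCl2/1 mM CaCl2 or 2 mM MnCl2/0.2 mM CaCl2. Soaked 4 h, plunge-frozen in liquid N2. Synchrotron diffraction data collected, then structure refinement.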

WT αIIbβ3 = assay: Competition with FITC-echistatin binding to WT αIIbβ3 transfectant in serum; details: 95% serum compared to 0.1% BSA
αIIbβ3 WT = αIIbβ3 WT (Homo sapiens, UniProt P05106+P08514); assay: MBC319.4 Fab LIBS epitope exposure on αIIbβ3 WT transfectants; assay type: cell-based; details: inhibitors at 100x Kd
Sequence of αIIbβ3 WT (P08514 32-887 limits assumed): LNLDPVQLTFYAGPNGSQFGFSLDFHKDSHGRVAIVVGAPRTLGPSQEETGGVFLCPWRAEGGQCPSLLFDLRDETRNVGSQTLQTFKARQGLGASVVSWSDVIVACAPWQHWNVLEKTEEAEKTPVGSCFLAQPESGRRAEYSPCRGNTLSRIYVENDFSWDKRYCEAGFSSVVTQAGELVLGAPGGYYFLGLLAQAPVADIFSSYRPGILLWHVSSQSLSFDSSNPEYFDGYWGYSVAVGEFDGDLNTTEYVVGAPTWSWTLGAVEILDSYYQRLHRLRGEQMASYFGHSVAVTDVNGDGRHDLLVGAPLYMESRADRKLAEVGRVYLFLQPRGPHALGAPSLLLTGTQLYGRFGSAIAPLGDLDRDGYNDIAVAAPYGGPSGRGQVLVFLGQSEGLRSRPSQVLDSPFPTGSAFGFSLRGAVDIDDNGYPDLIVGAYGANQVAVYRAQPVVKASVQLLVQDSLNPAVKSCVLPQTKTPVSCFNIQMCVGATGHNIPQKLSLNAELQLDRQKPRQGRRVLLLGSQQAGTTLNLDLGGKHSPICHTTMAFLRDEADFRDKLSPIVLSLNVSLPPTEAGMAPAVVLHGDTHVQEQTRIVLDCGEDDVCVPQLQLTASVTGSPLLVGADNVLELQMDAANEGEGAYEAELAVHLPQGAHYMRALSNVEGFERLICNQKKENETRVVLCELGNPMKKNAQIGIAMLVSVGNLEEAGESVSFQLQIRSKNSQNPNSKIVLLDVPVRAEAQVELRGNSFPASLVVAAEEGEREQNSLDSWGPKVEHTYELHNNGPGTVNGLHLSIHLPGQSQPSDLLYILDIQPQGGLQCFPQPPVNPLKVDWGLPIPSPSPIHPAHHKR
Sequence of αIIbβ3 WT (P08514 891-1039 partner limits assumed): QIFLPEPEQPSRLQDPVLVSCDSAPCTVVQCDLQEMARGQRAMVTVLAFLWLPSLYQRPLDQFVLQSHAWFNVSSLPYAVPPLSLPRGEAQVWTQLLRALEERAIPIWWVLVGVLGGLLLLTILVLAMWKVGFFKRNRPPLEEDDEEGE
Sequence of αIIbβ3 WT (P05106 27-788): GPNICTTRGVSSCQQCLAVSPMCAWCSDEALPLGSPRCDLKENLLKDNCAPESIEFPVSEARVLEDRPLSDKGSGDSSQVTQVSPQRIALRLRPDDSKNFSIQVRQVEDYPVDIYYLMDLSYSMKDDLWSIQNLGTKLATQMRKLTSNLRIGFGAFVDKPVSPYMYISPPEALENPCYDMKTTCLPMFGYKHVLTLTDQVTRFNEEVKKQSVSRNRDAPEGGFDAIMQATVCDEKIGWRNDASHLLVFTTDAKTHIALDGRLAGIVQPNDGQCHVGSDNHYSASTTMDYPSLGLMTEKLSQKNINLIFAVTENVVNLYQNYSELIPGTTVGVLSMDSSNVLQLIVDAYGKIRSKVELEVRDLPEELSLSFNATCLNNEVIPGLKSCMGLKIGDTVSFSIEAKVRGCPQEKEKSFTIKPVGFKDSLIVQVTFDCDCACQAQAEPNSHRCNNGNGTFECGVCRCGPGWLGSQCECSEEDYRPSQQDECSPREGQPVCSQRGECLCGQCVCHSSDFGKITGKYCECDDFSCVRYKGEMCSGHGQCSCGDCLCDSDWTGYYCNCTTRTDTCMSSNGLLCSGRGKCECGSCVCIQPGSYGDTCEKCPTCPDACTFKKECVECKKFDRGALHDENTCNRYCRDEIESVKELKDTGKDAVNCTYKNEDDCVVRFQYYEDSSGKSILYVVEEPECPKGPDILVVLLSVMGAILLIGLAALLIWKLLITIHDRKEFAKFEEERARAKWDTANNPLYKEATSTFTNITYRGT
Method in brief: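 Cells transiently transfected with αIIbβ3 received valproic acid (3 mM final) and glucose (0.4%) at 24 h, and were washed at 48 h in EDTA-containing then plain L-15/0.1% BSA. Cells were incubated with 20 nM Alexa647-MBC319.4 Fab plus inhibitor (Kd from FITC-echistatin competition on WT transfectants) in L15/0.1% BSA, 22°C for 2 h. Read-out was unwashed flow cytometry.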

[3] = biological target: αIIbβ3 on washed human platelets (Homo sapiens, UniProt P05106+P08514); assay: Platelets LIBS exposure assay; assay type: cell-based
Sequence of αIIbβ3 on washed human platelets (P08514 32-887 limits assumed): as the sequence (P08514 32-887 limits assumed) above
Sequence of αIIbβ3 on washed human platelets (P08514 891-1039 partner limits assumed): as the sequence (P08514 891-1039 partner limits assumed) above
Sequence of αIIbβ3 on washed human platelets (P05106 27-788): as the sequence (P05106 27-788) above
Method in brief: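 Blood from drug-free healthy donors was taken into acid-citrate-dextrose. PRP was spun (140xg, 12 min), given PGE1 at 50 ng/ml, pelleted, washed in citrate-dextrose buffer pH 6.5 and resuspended in Tyrode's pH 7.4 with 1% BSA and 1 mM Ca²⁺/Mg²⁺. […] Read-out was unwashed flow cytometry MFI, over three days with two donors.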

[4] = tested on: clot retraction in human PRP; assay: Clot retraction in platelet-rich plasma; assay type: cell-based; details: thrombin
Method in brief: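 Citrated human PRP pre-incubated 20 min at RT with test compound or buffer (in Tyrode's buffer + 1% BSA) at several concentrations. Glass-tube clot retraction started with thrombin (7.5 U/ml stock) at 37°C and imaged every 15 min. Retraction = 1 − (clot area/whole reaction area). IC50 at 30 and 90 min from a three-parameter inhibitor-response fit. Three runs, PRP from three donors.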

α5β1 = details: ref Li et al., 2017; cited from earlier work
αIIbβ3_N305T = αIIbβ3_N305T (Homo sapiens, UniProt P05106+P08514, N331T); assay: MBC319.4 Fab LIBS epitope exposure on αIIbβ3_N305T transfectants; assay type: cell-based; details: αIIbβ3 N305T transfectants, inhibitors at 100x Kd
Sequence of αIIbβ3_N305T (P08514 32-887 limits assumed): as the sequence (P08514 32-887 limits assumed) above
Sequence of αIIbβ3_N305T (P08514 891-1039 partner limits assumed): as the sequence (P08514 891-1039 partner limits assumed) above
Sequence of αIIbβ3_N305T (P05106 27-788 N331T): as the sequence (P05106 27-788) above, with N305T counted along it
Method in brief: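 αIIbβ3_N305T transfectants of α5/αV-knockout Expi293F cells, harvested 48 h post-transfection and EDTA-washed. Incubated with 20 nM Alexa647-labelled MBC319.4 Fab and test compound in L-15 with 0.1% BSA, equilibrated 2 h at 22°C. Fab binding read by flow cytometry without washing, as MFI.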

αIIbβ3 on platelets = details: Mg2+ ref Baba et al., 2001; cited from earlier work
[5] = 2012, cited from earlier work
[6] = tested on: αIIbβ3 WT and αIIbβ3_N305T; assay type: binding; details: Expi293F transfectants, L15 medium with 0.1% BSA
Method in brief: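 Expi293F cells with α5 and αV knocked out, transiently co-transfected with αIIb plus β3 or β3_N305T; valproic acid (3 mM) and glucose (0.4%) added at 24 h. At 48 h, cells washed with EDTA-containing L-15/0.1% BSA, then plain assay medium. 10^6 cells/ml incubated with FITC-echistatin and varying test compound, 2 h at 22°C; unwashed flow cytometry. Probe Kd from titration against 5 nM AF647-MBC319.4 Fab. Compound Kd from nonlinear least-squares fits with integrin concentration as a parameter, with error propagation.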

[7] = after activation with thrombin 0.5 U/ml

T1 sequence (P08514 32-488 limits assumed): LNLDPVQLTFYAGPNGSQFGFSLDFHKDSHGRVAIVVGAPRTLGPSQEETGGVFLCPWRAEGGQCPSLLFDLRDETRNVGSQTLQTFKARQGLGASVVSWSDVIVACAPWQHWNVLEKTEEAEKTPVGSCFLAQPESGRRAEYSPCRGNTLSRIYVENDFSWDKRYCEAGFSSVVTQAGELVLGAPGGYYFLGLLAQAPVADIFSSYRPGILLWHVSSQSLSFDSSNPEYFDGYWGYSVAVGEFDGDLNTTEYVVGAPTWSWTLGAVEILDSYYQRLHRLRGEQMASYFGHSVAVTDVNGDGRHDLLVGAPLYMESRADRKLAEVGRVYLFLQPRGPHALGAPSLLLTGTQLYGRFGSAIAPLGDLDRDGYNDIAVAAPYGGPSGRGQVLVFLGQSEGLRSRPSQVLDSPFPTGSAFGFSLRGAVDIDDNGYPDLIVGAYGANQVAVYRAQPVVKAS
T1 sequence (P05106 27-498 limits assumed): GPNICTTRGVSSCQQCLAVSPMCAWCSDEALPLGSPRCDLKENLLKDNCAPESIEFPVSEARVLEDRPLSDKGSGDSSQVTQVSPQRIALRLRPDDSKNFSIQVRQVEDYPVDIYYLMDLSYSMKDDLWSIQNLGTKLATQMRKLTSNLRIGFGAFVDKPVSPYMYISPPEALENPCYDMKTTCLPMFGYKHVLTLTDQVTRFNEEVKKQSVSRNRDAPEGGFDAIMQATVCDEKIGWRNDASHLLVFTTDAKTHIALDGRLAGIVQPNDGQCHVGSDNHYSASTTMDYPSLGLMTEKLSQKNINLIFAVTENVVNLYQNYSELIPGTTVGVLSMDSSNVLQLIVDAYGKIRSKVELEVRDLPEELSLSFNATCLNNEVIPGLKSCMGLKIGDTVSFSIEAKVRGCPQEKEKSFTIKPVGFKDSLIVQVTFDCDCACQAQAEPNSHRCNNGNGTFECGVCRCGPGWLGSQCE

| Compound | effect on αIIbβ3 headpiece opening in gel filtration (αIIbβ3 headpiece [1]; 1 mM Mg2+/1 mM Ca2+) | effect on structure of closed αIIbβ3 headpiece in crystals (αIIbβ3 headpiece [2]; soaked in Mg2+) | LIBS (MBC319.4) epitope exposure (αIIbβ3 WT) | LIBS epitope exposure (integrin extension) on washed platelets ([3]; absence of thrombin) | inhibition of clot retraction [4] | LIBS (MBC319.4) epitope exposure (αIIbβ3_N305T) | LIBS epitope exposure (integrin extension) on washed platelets [3, 7] | further results |
| --- | --- | --- | --- | --- | --- | --- | --- | --- |
| CCOC(=O)CCNC(=O)N[C@H]1CCN(c2ccc(C(=N)N)cc2)C1=O [orbofiban] | – | – | – | – | – | – | – | platelet activation markers in treated patients (αIIbβ3): increased αIIbβ3 conformational change, antibody-stimulated thromboxane B2 production, and CD63 expression |
| CCCCS(=O)(=O)N[C@@H](Cc1ccc(OCCCCC2CCNCC2)cc1)C(=O)O [tirofiban] | caused the headpiece to elute earlier in gel filtration | Ser-123 displaced water 1 to coordinate directly to the MIDAS metal ion | next strongest | Stronger extension | effective | – | – | hydrodynamic radius of αIIbβ3 headpiece (αIIbβ3 headpiece [1]; 2 mM Mn2+/0.2 mM Ca2+): ~ 5.36 nm; decrease of affinity in 95% serum (WT αIIbβ3): 1.8 fold |
| fibronectin | – | – | – | – | – | – | – | higher affinity for the open than the closed conformation (α5β1): 6,000 fold |
| N=C(N)c1ccc(C(=O)N[C@@H](Cc2ccc([N+](=O)[O-])cc2)C(=O)N2CCc3nn(CC(=O)O)cc3C2)cc1 [UR-2922] | neither UR-2922 nor BMS4 increased the hydrodynamic radius | no structural perturbation | – | – | effective | significantly suppressed LIBS induction | decreased | effect on αIIbβ3 headpiece opening in gel filtration (αIIbβ3 headpiece [1]; 2 mM Mn2+/0.2 mM Ca2+): shifted the headpiece to a smaller hydrodynamic radius than the control; effect on structure of closed αIIbβ3 headpiece in crystals (αIIbβ3 headpiece [2]; soaked in Mn2+): no structural perturbation; LIBS epitopes on platelets (αIIbβ3 on platelets): not to induce LIBS epitopes |
| CCOCc1cc(OC)c(-c2ccc(C[C@H](NC(=O)c3c(F)cccc3F)C(=O)O)cc2)c(OC)c1 [firategrast] | – | – | – | – | – | – | – | gadolinium-enhanced lesions ([5]; highest dose ref Miller et al.): significant decrease; gadolinium-enhanced lesions ([5]; lowest dose ref Miller et al.): significant increase; gadolinium-enhanced lesions ([5]; middle dose ref Miller et al.): lack of effect |
| NCC(=O)Nc1cncc(-c2nn3c(=O)cc(N4CCNCC4)nc3s2)c1 [RUC-4] | – | – | no effect on LIBS epitope expression | no significant effect | effective | no effect on LIBS epitope expression | no effect on integrin extension | affinity for activated mutant (β3 N305T) compared with WT αIIbβ3 [6]: indistinguishable |

From paper PMC9494814 (Cell, 2022)
